Assay results taken from ChEMBL document CHEMBL1177726, “Amphiphilic amide nitrones: a new class of protective agents acting as modifiers of mitochondrial metabolism” (J Med Chem, 2010).
Converted amounts (≈) assume the structure as drawn. The source made the active and inactive calls. No cut-off for these calls is given here.

Legend:
Rattus norvegicus [1] = organism: Rattus norvegicus; test: Induction of Electron transport protein complex 1 in Sprague-Dawley rat cortical mitochondria assessed as reduction of ferric cyanide at 10 uM after 30 mins
In short: (§1)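 Submitochondrial particles from rat cortical mitochondria were preincubated 30 min with nitrone (10 μM), dopamine, or both. Ferricyanide reduction was then followed from the 440 minus 490 nm difference in the presence of antimycin A and azide at 37.5 C, as a read-out of iron-sulfur cluster N2 activity. Activity is given as nmol/mg protein/min, mean ± SEM, N = 10.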

Rattus norvegicus [2] = organism: Rattus norvegicus; test: Restoration of FCCP-induced decrease of mitochondrial membrane potential in Sprague-Dawley rat forebrain mitochondria at 0.8 uM treated 15 mins before FCCP challenge measured after 30 mins by rhodamine 123 fluorescence assay; format: functional
In short: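 Rat forebrain mitochondria respired on 6 mM glutamate/malate at 37.5 C with nitrone. FCCP (0.2 μM) was added at 15 min to partly collapse the potential, and rhodamine 123 fluorescence quenching was recorded directly at 30 min. Potential was calculated by the Scaduto and Grotyohann method. Mean ± SEM of at least four preparations.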

Rattus norvegicus [3] = organism: Rattus norvegicus; test: Inhibition of rotenone-induced electron leakage in Sprague-Dawley rat forebrain mitochondria assessed as NBT reduction at 0.8 uM after 30 mins; format: functional
In short: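 Forebrain mitochondria from 3-month-old rats, in Tris-KCl phosphate medium at pH 7.4, respired on 6 mM glutamate and 6 mM malate at 37.5 C with nitrone for 30 min. NBT reduction was run with 3 μM rotenone and 3 mM azide, and the formazan was then extracted and measured. Mean ± SEM of at least four independent preparations.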

Rotifers [4] = test: Inhibition of water soluble peroxide formation in Rotifers cultures; format: functional, organism-based; details: Rotifera; TDE = time-dependent effect
Rattus norvegicus [5] = organism: Rattus norvegicus; test: Inhibition of water soluble peroxide formation in Sprague-Dawley rat forebrain mitochondria at 0.8 uM after 30 mins by FOX assay; format: functional
In short: (§2)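 Rat forebrain mitochondria respired on 6 mM glutamate/malate with nitrone at 37.5 C for 30 min, then were put on ice and homogenized in H2SO4. The supernatant was mixed with FeSO4, xylenol orange and sorbitol at 0.07 M H2SO4, held 30 min at 25 C in the dark, and read at 570 nm. Mean ± SEM of at least four independent preparations.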

Rotifers [6] = test: Protection against doxorubicin-induced toxicity in Rotifers assessed as viability at 10 uM after 24 hrs; format: functional, Rotifera
In short: (§3)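 Individually housed Philodina rotifers were exposed for 24 h to H2O2 or doxorubicin (200 μM), with nitrone (10 μM) added at the same time. Read-out was % viable animals. Vehicle controls came from the same stock culture and were run in parallel. Mean ± SEM, N = 10; ANOVA with Bonferroni t test.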

Rotifers [7] = test: Protection against hydrogen peroxide-induced toxicity in Rotifers assessed as viability at 10 uM after 24 hrs; format: functional, Rotifera; in short: as §3
[8] = Inhibition of doxorubicin-induced cell death in Sprague-Dawley rat primary mixed cortical cells at 10 uM after 24 hrs by trypan blue absorbance assay; format: functional
In short: (§4)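 Mixed cortical cultures from E15 rat embryos were exposed for 24 h to H2O2, peroxynitrite or doxorubicin (200 μM), with nitrone (10 μM) added at the same time. Cell death was measured by trypan blue absorbance at 590 nm and expressed as % inhibition. Mean ± SEM, N = 10; ANOVA with Bonferroni t test against vehicle.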

[9] = Inhibition of peroxynitrite-induced cell death in Sprague-Dawley rat primary mixed cortical cells at 10 uM after 24 hrs by trypan blue absorbance assay; format: functional; in short: as §4
[10] = Inhibition of hydrogen peroxide-induced cell death in Sprague-Dawley rat primary mixed cortical cells at 10 uM after 24 hrs by trypan blue absorbance assay; format: functional; in short: as §4
[11] = Antioxidant activity assessed as reduction of ABTS radical measured for 30 mins; format: functional
In short: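 ABTS cation radical at 105 μM final, test compound at 0.5 mM final, DMSO vehicle at 2.5% final in controls. The reaction is started by adding the nitrone, and loss of radical is followed at 420 nm every minute for 30 min. Results are reduced ABTS•+ per 30 min as mean ± SEM, N = 10, compared with vehicle by ANOVA with Bonferroni t test.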

[12] = Antioxidant activity assessed as ABTS radical scavenging activity assessed as burstlike formation of intensely green colored ABTS radical measured for 30 mins; format: functional
In short: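 Fenton-initiated ABTS cation radical formation: water, ABTS (1 mM stock), FeSO4 (0.5 mM stock), test compound (1 mM stock in DMSO), reaction started with H2O2 (10 mM stock). Absorbance read at 420 nm every minute over 30 min. Controls got DMSO vehicle, 10% final. Scavenging is seen as suppression of time-dependent radical formation.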

[13] = Lipophilicity, log K in methanol-water mixture by HPLC; format: physicochemical
In short: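 Nitrones in methanol (1.0 mg/mL) were run by reverse-phase C18 HPLC, eluted with MeOH/water from 9:1 to 7:3 v/v at 0.8 mL/min. Retention values were extrapolated to 100% aqueous to give log k'W.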

[14] = Solubility in water; format: physicochemical
Rattus norvegicus [15] = organism: Rattus norvegicus; test: Induction of Electron transport protein complex 1 in Sprague-Dawley rat cortical mitochondria assessed as reduction of ferric cyanide at 10 uM after 30 mins in presence of EPBNAH
Rattus norvegicus [16] = organism: Rattus norvegicus; test: Induction of Electron transport protein complex 1 in Sprague-Dawley rat cortical mitochondria assessed as reduction of ferric cyanide at 10 uM after 30 mins in presence of dopamine; in short: as §1
[17] = Critical micellar concentration of the compound; format: physicochemical
In short: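 Nitrone solutions in ultrapure water were measured at 25 C by the Wilhelmy plate method with a tensiometer. The cmc was taken as the breakpoint of the plot of surface tension against log concentration.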

Rattus norvegicus [18] = organism: Rattus norvegicus; test: Inhibition of water soluble peroxide formation in Sprague-Dawley rat forebrain mitochondria at 0.4 uM after 30 mins by FOX assay; format: functional; in short: as §2

Compound	logKw [13]	solubility [14]	Activity (Rattus norvegicus [1])	Activity (Rattus norvegicus [2])	inhibition (Rattus norvegicus [3])	inhibition (Rotifers [4])	inhibition (Rattus norvegicus [5])	Activity (Rotifers [6])	Activity (Rotifers [7])	inhibition at 10 µM [8]	inhibition at 10 µM [9]	inhibition at 10 µM [10]	Activity [11]	Activity [12]	Activity (Rattus norvegicus [15])	Activity (Rattus norvegicus [16])	CMC [17]	inhibition (Rattus norvegicus [18])
CC(C)(C)/[N+]([O-])=C/c1ccccc1	1.62		107 nmol/mg/min					18.7%	25.6%	24.2%	20.6%	25%			13 nmol/mg/min	60 nmol/mg/min		
CC(C)(CNC(=O)CCC(F)(F)C(F)(F)C(F)(F)C(F)(F)C(F)(F)C(F)(F)F)/[N+]([O-])=C/c1ccc(CNC(=O)[C@H](O)[C@H](O)[C@H](O[C@@H]2O[C@H](CO)[C@H](O)[C@H](O)[C@H]2O)[C@@H](O)CO)cc1								30.6%	40.6%	34.9%	40.1%	63.4%					0.213 mM	

The next lines start with results.

logKw [13]	solubility [14]	Compound	Activity (Rattus norvegicus [1])	Activity (Rattus norvegicus [2])	inhibition (Rattus norvegicus [3])	inhibition (Rotifers [4])	inhibition (Rattus norvegicus [5])	Activity (Rotifers [6])	Activity (Rotifers [7])	inhibition at 10 µM [8]	inhibition at 10 µM [9]	inhibition at 10 µM [10]	Activity [11]	Activity [12]	Activity (Rattus norvegicus [15])	Activity (Rattus norvegicus [16])	CMC [17]	inhibition (Rattus norvegicus [18])
2.86	530 mg/mL (≈ 771 mM)	CCCCCCCC(=O)NCc1ccc(/C=[N+](\[O-])C(C)(C)CNC(=O)[C@H](O)[C@H](O)[C@H](O[C@@H]2O[C@H](CO)[C@H](O)[C@H](O)[C@H]2O)[C@@H](O)CO)cc1	124 nmol/mg/min	Active	Active	tde	80%	96.5%	87.6%	93%	90.1%	93%	49.1 nmol	96.8 nmol	31 nmol/mg/min	110 nmol/mg/min		
4.71	270 mg/mL (≈ 289 mM)	CC(C)(CNC(=O)[C@H](O)[C@H](O)[C@H](O[C@@H]1O[C@H](CO)[C@H](O)[C@H](O)[C@H]1O)[C@@H](O)CO)/[N+]([O-])=C/c1ccc(CNC(=O)CCC(F)(F)C(F)(F)C(F)(F)C(F)(F)C(F)(F)C(F)(F)F)cc1						46.7%	30.1%	32.8%	30.3%	42.6%	42.6 nmol	90.7 nmol			0.18 mM	
	515 mg/mL (≈ 749 mM)	CCCCCCCC(=O)NCC(C)(C)/[N+]([O-])=C/c1ccc(CNC(=O)[C@H](O)[C@H](O)[C@H](O[C@@H]2O[C@H](CO)[C@H](O)[C@H](O)[C@H]2O)[C@@H](O)CO)cc1	116 nmol/mg/min		Active	tde	20%	85.8%	83%	82%	61%	81%			19 nmol/mg/min	79 nmol/mg/min		10%
